T/C and IC50 data for 12 molecules are collected here from ChEMBL document CHEMBL1123625, “Synthesis and antitumor activity of tropolone derivatives. 6. Structure-activity relationships of antitumor-active tropolone and 8-hydroxyquinoline derivatives” (J Med Chem, 1987).

The term T/C denotes the ratio of treated to control. As a reminder, the IC50 is the concentration needed to halve the response being measured.

Structures are written as SMILES. Converted amounts (≈) assume the structure as drawn. The source made the active and inactive calls. The rule behind the calls is not given here. A value given as a limit tells only on which side of the number the result lay.

In assay [1] the test system is Mus musculus. The assay is described as follows: Antitumor activity against leukemia P388 cell line in mice was determined at 400 mg/kg intraperitoneal dose; IA means inactive. The format is functional, organism-based. Further details: dose 400 mg/kg. In outline:
(§1)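 Mice bearing leukemia P388, dosed intraperitoneally; activity read out as % T/C.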

Assay [2] can be described thus: Antitumor activity was determined by the ability to inhibit KB cell growth. The format is functional, cell-based. The following applies: Homo sapiens. In outline:
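KB cell growth inhibition, reported as IC50 in μg/mL.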

Assay [3] relates to Mus musculus. The assay can be described thus: Antitumor activity against leukemia P388 cell line in mice was determined at 10 mg/kg intraperitoneal dose. The format is functional. In outline:
as §1

Assay [4] concerns Mus musculus. The assay is described as follows: Antitumor activity against leukemia P388 cell line in mice was determined at 40 mg/kg intraperitoneal dose. The format is functional. In outline: as §1
Assay [5] has as its system Mus musculus. The assay is described as follows: Antitumor activity against leukemia P388 cell line in mice was determined at 20 mg/kg intraperitoneal dose. The format is functional. The method in brief: as §1
The test system of assay [6] is Mus musculus. The assay is described as follows: Antitumor activity against leukemia P388 cell line in mice was determined at 100 mg/kg intraperitoneal dose. The format is functional. The method in brief:
as §1

For assay [7], the system named is Mus musculus. The assay is described as follows: Antitumor activity against leukemia P388 cell line in mice was determined at 400 mg/kg intraperitoneal dose. The format is functional. In outline: as §1
For assay [8], the system named is Mus musculus. The assay is described as follows: Antitumor activity against leukemia P388 cell line in mice was determined at 50 mg/kg intraperitoneal dose. The format is functional. In outline:
as §1

Assay [9] deals with Mus musculus. The assay is described as follows: Antitumor activity against leukemia P388 cell line in mice was determined at 12.5 mg/kg intraperitoneal dose. The format is functional. The method in brief: as §1
The test system of assay [10] is Mus musculus. The assay can be described thus: Antitumor activity against leukemia P388 cell line in mice was determined at 25 mg/kg intraperitoneal dose. The format is functional. The method in brief:
as §1

The test system of assay [11] is Mus musculus. The assay can be described thus: Antitumor activity against leukemia P388 cell line in mice was determined at 2.5 mg/kg intraperitoneal dose. The format is functional. The method in brief: as §1
The test system of assay [12] is Mus musculus. The assay can be described thus: Antitumor activity against leukemia P388 cell line in mice was determined at 3.1 mg/kg intraperitoneal dose. The format is functional. In outline:
as §1

Assay [13] relates to Mus musculus. The assay is described as follows: Antitumor activity against leukemia P388 cell line in mice was determined at 6.3 mg/kg intraperitoneal dose. The format is functional. In outline:
as §1

With `CCOC(c1ccc(OC)cc1)c1c(O)ccc2ncccc12` (centres undefined), the T/C result in assay [1] is “inactive”. This molecule also registered an IC50 in assay [2] of 44 µg/mL (≈ 142 µM).

With `Oc1c(C(c2ccco2)c2ccc3cccnc3c2O)ccc2cccnc12`, the T/C in assay [3] was determined as 113%; in assay [4] it was 138%; in [5], 120%. In assay [2], the IC50 is under 0.3 µg/mL.

Regarding `CCOC(c1ccc(OC)cc1)c1ccc2cccnc2c1O` (centres undefined), the values for the T/C in [6] and in assay [7] were 112% and 129%, respectively. Moreover, the IC50 in [2] was determined as 0.8 µg/mL (≈ 2.59 µM).

In the case of `COc1ccc(C(c2ccc3cccnc3c2O)c2oc(CO)cc(=O)c2O)cc1` (centres undefined), the T/C in assay [8] came to 135%; in [9], 120%; in assay [10], 138%. Moreover, the concentration for half-maximal inhibition (IC50) in [2] is under 0.3 µg/mL.

Regarding `COc1ccc(C(c2ccc(C(C)C)cc(=O)c2O)c2ccc(C(C)C)cc(=O)c2O)cc1`, the T/C in assay [3] is on record as 170%. Further, in [2], the IC50 is under 0.3 µg/mL.

On to `COc1ccc(C(c2ccc(C(C)C)cc(=O)c2O)c2oc(CO)cc(=O)c2O)cc1` (centres undefined), for which the results for the T/C in assay [8], in [9] and in assay [10] were 152%, 128% and 146%, respectively. In assay [2], this molecule showed an IC50 of 0.5 µg/mL (≈ 1.18 µM).

In [6], `CC(C)c1ccc(C2OCCc3ccccc32)c(O)c(=O)c1` (centres undefined) had a T/C of 112%.

For the molecule `Oc1c(C(c2cccs2)c2ccc3cccnc3c2O)ccc2cccnc12`, the T/C in assay [3] was 125%; in [11], 108%; in assay [5] it was 136%. For the same molecule, the concentration for half-maximal inhibition (IC50) in assay [2] is under 0.3 µg/mL.

Regarding `COc1ccc(C(c2c(O)ccc3ncccc23)c2c(O)ccc3ncccc23)cc1`, the T/C entry in assay [1] was “inactive”. For the same molecule, 17 µg/mL (≈ 41.6 µM) corresponded to half-maximal inhibition in assay [2] (IC50).

As for `COc1ccc(C(c2ccc3cccnc3c2O)c2ccc3cccnc3c2O)cc1`, the T/C in assay [12] worked out at 111%; in assay [9] it was 164%; in [13], 128%. The molecule further had an IC50 in assay [2] of under 0.3 µg/mL.

As to `CCOC(c1ccccc1)c1ccc(C(C)C)cc(=O)c1O` (centres undefined), the T/C result in [1] was “inactive”. In [2], this molecule registered an IC50 of under 0.3 µg/mL.

Consider `Oc1c(C2OCCc3ccccc32)ccc2cccnc12` (centres undefined), for which the T/C entry in assay [1] was “inactive”. The molecule further registered an IC50 in assay [2] of 1.3 µg/mL (≈ 4.69 µM).
